Data published in ChEMBL document CHEMBL2390899, “Synthesis of new 18F-radiolabeled silicon-based nitroimidazole compounds” (Bioorg Med Chem, 2013).
One block for each molecule: values may come before it.

Key:
Intestine = experiment: Biodistribution in Wistar rat intestine at 10 MBq after 90 mins by PET analysis; type: ADME, organism-based; conditions: in vivo, 1.5 h
[1] = Drug degradation in water at pH 7.4 by radio-HPLC and radio-TLC analysis; type: physicochemical; conditions: read-out: Drug degradation
Procedure, shortened: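 Decomposition of the 18F compound in water at pH 7.4 was followed by radio-HPLC and radio-TLC, read after 120 min.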

[2] = Lipophilicity, log D of the compound at pH 7.4; type: physicochemical; conditions: buffer
[3] = Chemical stability of the compound in saline after 2 hrs at pH 5.5 by radio-HPLC and radio-TLC analysis; type: physicochemical; conditions: read-out: Stability
Procedure, shortened: (§1)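 Aqueous saline (pH 5.5) samples of the 18F compound were analysed by radio-HPLC and radio-TLC at 5, 15, 30, 60 and 120 min to follow hydrolysis of the Si–F bond. Hydrolysis was followed up to 180 min. Half-life was taken from the decay of intact tracer.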

Muscle tissue = experiment: Biodistribution in Wistar rat muscle at 10 MBq after 90 mins by PET analysis; type: ADME, organism-based; conditions: in vivo, 1.5 h
Liver = experiment: Biodistribution in Wistar rat liver at 10 MBq after 90 mins by PET analysis; type: ADME, organism-based; conditions: in vivo, 1.5 h
Rattus norvegicus [4] = organism: Rattus norvegicus; experiment: Biodistribution in Wistar rat femur bone at 10 MBq after 90 mins by PET analysis; type: ADME, organism-based, Bone element; conditions: in vivo, 1.5 h
[5] = Chemical stability of the compound in saline after 180 mins at pH 5.5 by radio-HPLC and radio-TLC analysis; type: physicochemical; conditions: buffer, pH 5.5, 3 h; procedure, shortened: as §1
Heart = experiment: Biodistribution in Wistar rat heart at 10 MBq after 90 mins by PET analysis; type: ADME, organism-based; conditions: in vivo, 1.5 h
[6] = Metabolic stability in human plasma assessed as compound remaining after 2 hrs by radio-HPLC and radio-TLC analysis; type: ADME, cell-free; conditions: read-out: Stability
Procedure, shortened: (§2)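 The 18F-labelled compound was incubated in human plasma at 37 °C and monitored by radio-HPLC and radio-TLC for at least 120 min. The intact fraction and the half-life were obtained from this time course.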

Rattus norvegicus [7] = organism: Rattus norvegicus; experiment: Biodistribution in Wistar rat bladder at 10 MBq after 90 mins by PET analysis; type: ADME, organism-based, Urinary bladder/Urine; conditions: in vivo, 1.5 h
[8] = Octanol-water partition coefficient, log P of the compound; type: physicochemical
Procedure, shortened: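 LogP was calculated as clogP with ChemDraw 11.0.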

[9] = Half life of the compound in saline at pH 5.5 by radio-HPLC and radio-TLC analysis; type: physicochemical; procedure, shortened: as §1
[10] = Lipophilicity, log D of the compound at pH 4; type: physicochemical; conditions: buffer
[11] = Half life human plasma by radio-HPLC and radio-TLC analysis; type: ADME, cell-free; procedure, shortened: as §2
[12] = Half life of the compound; type: physicochemical

- SUV (Intestine): 6.5%
- degraded [1]: < 10%
- logD [2]: 2.12
- remaining at 2 h [3]: 100%
- SUV (Muscle tissue): 0.3%
- SUV (Liver): 7.3%
- SUV (Rattus norvegicus [4]): 2.8%
- Stability [5]: Stable
- SUV (Heart): 0.5%
- remaining at 2 h [6]: 85%
- SUV (Rattus norvegicus [7]): 9.5%
Compound: CC(C)(C)[Si]([18F])(c1cccc(C(=O)NCCn2ccnc2[N+](=O)[O-])c1)C(C)(C)C

- P [8]: 5.7
Compound: O=C(Cn1ccnc1[N+](=O)[O-])NCC(F)(F)C(F)(F)F

The remaining lines, values behind:

Compound: O=C(Cn1ccnc1[N+](=O)[O-])NCCC[Si]([18F])(c1cccc2ccccc12)c1cccc2ccccc12
- half-life [9]: 1 h
- logD [10]: 0.12
- half-life [11]: < 5 min

Compound: O=[N+]([O-])c1nccn1CCOCCOCc1cn(CCC[Si]([18F])(c2cccc3ccccc23)c2cccc3ccccc23)nn1
- half-life [9]: 1 h
- half-life [11]: < 5 min

Compound: O=[N+]([O-])c1nccn1CCC[Si]([18F])(c1cccc2ccccc12)c1cccc2ccccc12
- half-life [12]: 2.17 h
